Activity and MIC data for 2 compounds are collected here from ChEMBL document CHEMBL1143542, “Structure-activity relationships of bivalent aminoglycosides and evaluation of their microbiological activities” (2005).

As usually defined, the MIC is the lowest concentration found to suppress growth. High values mean weaker potency, low ones greater potency.

The subject of assay [1] is Pseudomonas aeruginosa. As to the kind of experiment: (§1) Susceptibility testing against Pseudomonas aeruginosa PAE_NUH21; S=Susceptible. The format is functional, organism-based. In a few lines: (§2)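 Disk diffusion susceptibility profiling against a panel of empirically used antipseudomonal antibiotics. Each strain was categorised as susceptible (S) or intermediate (I).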

For assay [2], the system named is Pseudomonas aeruginosa. As to the kind of experiment: Susceptibility testing against Pseudomonas aeruginosa PAE_NUH23; S=Susceptible. Format: functional, organism-based. In a few lines:
as §2

In assay [3] the test system is Pseudomonas aeruginosa. In words: (§3) Susceptibility testing against Pseudomonas aeruginosa PAE_NUH24; S=Susceptible. Format: functional, organism-based. In short, it runs like this:
as §2

Assay [4] concerns Pseudomonas aeruginosa. In words: (§4) Susceptibility testing against Pseudomonas aeruginosa PAE_NUH22; S=Susceptible. Format: functional, organism-based. In a few lines:
as §2

Assay [5] concerns Pseudomonas aeruginosa. In words: (§5) Susceptibility testing against Pseudomonas aeruginosa PAE_NUH25; S=Susceptible. The format is functional, organism-based. In short, it runs like this: as §2
Assay [6] has as its system Pseudomonas aeruginosa. In words: Susceptibility testing against Pseudomonas aeruginosa PAE_NUH07; I=Intermediate. Format: functional, organism-based. In a few lines: (§6)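 Disk diffusion susceptibility profiling of P. aeruginosa reference and clinical isolates against empirically used antipseudomonal antibiotics. Each isolate was categorised as susceptible, intermediate or resistant.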

Assay [7] concerns Pseudomonas aeruginosa. As to the kind of experiment: (§7) Susceptibility testing against Pseudomonas aeruginosa PAE_NUH05; R=Resistant. The format is functional, organism-based. In short, it runs like this: as §6
The test system of assay [8] is Pseudomonas aeruginosa. In words: (§8) Susceptibility testing against Pseudomonas aeruginosa PAE_NUH17; S=Susceptible. The format is functional, organism-based. In a few lines:
as §2

Assay [9] has as its system Pseudomonas aeruginosa. As to the kind of experiment: (§9) Susceptibility testing against Pseudomonas aeruginosa PAE_NUH19; S=Susceptible. The format is functional, organism-based. In short, it runs like this: as §2
The test system of assay [10] is Pseudomonas aeruginosa. As to the kind of experiment: (§10) Susceptibility testing against Pseudomonas aeruginosa PAE_NUH01; R=Resistant. Format: functional, organism-based. In short, it runs like this: as §6
The subject of assay [11] is Pseudomonas aeruginosa. As to the kind of experiment: (§11) Susceptibility testing against Pseudomonas aeruginosa PAE_NUH03; R=Resistant. The format is functional, organism-based. In short, it runs like this:
as §6

Assay [12] relates to Pseudomonas aeruginosa. As to the kind of experiment: (§12) Susceptibility testing against Pseudomonas aeruginosa PAE_NUH04; R=Resistant. Format: functional, organism-based. In a few lines: as §6
Assay [13] has as its system Pseudomonas aeruginosa. In words: (§13) Susceptibility testing against Pseudomonas aeruginosa PAE_NUH18; S=Susceptible. The format is functional, organism-based. In a few lines: as §2
Assay [14] has as its system Pseudomonas aeruginosa. In words: (§14) Susceptibility testing against Pseudomonas aeruginosa PAE_NUH06; R=Resistant. Format: functional, organism-based. In short, it runs like this:
as §6

The test system of assay [15] is Pseudomonas aeruginosa. As to the kind of experiment: Susceptibility testing against Pseudomonas aeruginosa ATCC 27853; S=Susceptible. The format is functional, organism-based. In short, it runs like this: as §2
Assay [16] relates to Pseudomonas aeruginosa. In words: (§15) Susceptibility testing against Pseudomonas aeruginosa PAE_NUH20; S=Susceptible. The format is functional, organism-based. In a few lines:
as §2

The subject of assay [17] is Pseudomonas aeruginosa. In words: (§16) Susceptibility testing against Pseudomonas aeruginosa PAE_NUH02; R=Resistant. The format is functional, organism-based. In a few lines:
as §6

Assay [18] relates to Escherichia coli. As to the kind of experiment: In vitro minimum inhibitory concentration against Escherichia coli ATCC 25922; Range is 0.25-1. Format: functional.
Assay [19] concerns Pseudomonas aeruginosa. The assay is described as §12. The format is functional.
For assay [20], the system named is Pseudomonas aeruginosa. The assay is described as §15. Format: functional.
The subject of assay [21] is Pseudomonas aeruginosa. In words: Minimum inhibitory concentration against Pseudomonas aeruginosa ATCC 27853; Range is 0.25-1. Format: functional.
In assay [22] the test system is Enterococcus faecalis. As to the kind of experiment: In vitro minimum inhibitory concentration against Enterococcus faecalis 29212; range is 8-32 ug/ml. Format: functional. In a few lines: (§17)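 Broth microdilution following CLSI M100-S12. Stocks were 10 mg/mL in water, diluted in Mueller–Hinton broth to a top level of 128, then serially 2-fold in plates. Bacteria in cation-adjusted Mueller–Hinton broth were mixed 1:1 with drug and incubated 16–20 h at 35 °C. MIC was the lowest concentration with no visible growth. Run in duplicate with no-antibiotic and no-inoculum (sterility) controls.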

The test system of assay [23] is Pseudomonas aeruginosa. Described as §4. The format is functional.
Assay [24] relates to Pseudomonas aeruginosa. In words: Susceptibility testing against Pseudomonas aeruginosa PAE_NUH07; S=Susceptible. Format: functional. In a few lines:
as §2

Assay [25] relates to Staphylococcus aureus. In words: In vitro minimum inhibitory concentration against Staphylococcus aureus ATCC 29213; Range is 0.12-1. The format is functional.
The subject of assay [26] is Pseudomonas aeruginosa. The assay is described as §16. The format is functional.
The subject of assay [27] is Pseudomonas aeruginosa. The assay is described as §11. The format is functional.
Assay [28] relates to Pseudomonas aeruginosa. The assay is described as §3. The format is functional.
The test system of assay [29] is Pseudomonas aeruginosa. The description is as §5. The format is functional.
The subject of assay [30] is Pseudomonas aeruginosa. The description is as §8. Format: functional.
Assay [31] relates to Pseudomonas aeruginosa. In words: Minimum inhibitory concentration against Pseudomonas aeruginosa ATCC 27853. The format is functional. In short, it runs like this: as §17
The subject of assay [32] is Pseudomonas aeruginosa. Described as §10. The format is functional.
The subject of assay [33] is Pseudomonas aeruginosa. Described as §9. Format: functional.
The test system of assay [34] is Pseudomonas aeruginosa. As to the kind of experiment: Minimum inhibitory concentration against Pseudomonas aeruginosa PAO-1; Range is 0.25-1. The format is functional.
Assay [35] has as its system Pseudomonas aeruginosa. The description is as §7. Format: functional.
Assay [36] relates to Staphylococcus aureus. In words: In vitro minimum inhibitory concentration against Staphylococcus aureus MRSA 3359. The format is functional. In a few lines:
as §17

Assay [37] has as its system Pseudomonas aeruginosa. Described as §13. Format: functional.
Assay [38] concerns Pseudomonas aeruginosa. As to the kind of experiment: Susceptibility testing against Pseudomonas aeruginosa PAE_NUH23; R=Resistant. Format: functional.
Assay [39] deals with Pseudomonas aeruginosa. The assay is described as §14. Format: functional.
The test system of assay [40] is Pseudomonas aeruginosa. Described as §1. The format is functional.

Structures are written as SMILES. In brackets after ≈: the same amount, converted by molar mass. Bounds are passed on as bounds.

Consider `CC(C)(O/N=C(\C(=O)N[C@@H]1C(=O)N2C(C(=O)[O-])=C(C[n+]3ccccc3)CS[C@H]12)c1csc(N)n1)C(=O)O`, for which the Activity result in assay [1] is “Susceptible”; in assay [2], “Susceptible”; in assay [3], “Susceptible”; in assay [4], “Susceptible”; in assay [5] it was “Susceptible”; in assay [6], “I”. Moreover, the Activity entry in [7] is on record as “Resistant”; in [8] it was “Susceptible”; in assay [9], “Susceptible”; in assay [10] it was “Resistant”; in assay [11], “Resistant”; in assay [12] it was “Resistant”. Further, the Activity entry in assay [13] is recorded as “Susceptible”; in [14], “Resistant”; in assay [15], “Susceptible”; in [16], “Susceptible”; in assay [17], “Resistant”.
Take `NC[C@H]1O[C@H](O[C@H]2[C@H](O)[C@@H](O[C@H]3O[C@H](CO)[C@@H](O)[C@H](N)[C@H]3O)[C@H](N)C[C@@H]2N)[C@H](N)C[C@@H]1O` [TOBRAMYCIN]: the MIC is 1 µg/mL (≈ 2.14 µM) in [18]; 100 µg/mL (≈ 214 µM) in [19]; 2 µg/mL (≈ 4.28 µM) in assay [20]; 1 µg/mL (≈ 2.14 µM) in assay [21]; 32 µg/mL (≈ 68.4 µM) in assay [22]; 0.25 µg/mL (≈ 0.535 µM) in assay [23]. Further, the MIC in assay [24] turned out to be 6.3 µg/mL (≈ 13.5 µM); in assay [25], 1 µg/mL (≈ 2.14 µM); in assay [26], 50 µg/mL (≈ 107 µM); in [27], 50 µg/mL (≈ 107 µM); in [28], 1 µg/mL (≈ 2.14 µM); in assay [29], 0.5 µg/mL (≈ 1.07 µM). Besides, the MIC in assay [30] was 1 µg/mL (≈ 2.14 µM); in assay [31], 1 µg/mL (≈ 2.14 µM); in assay [32] it was more than 200 µg/mL; in assay [33], 0.5 µg/mL (≈ 1.07 µM); in [34] it was 1 µg/mL (≈ 2.14 µM); in assay [35] it was 100 µg/mL (≈ 214 µM). The MIC is more than 64 µg/mL in [36]; 0.5 µg/mL (≈ 1.07 µM) in assay [37]; more than 32 µg/mL in assay [38]; 100 µg/mL (≈ 214 µM) in assay [39]; 1 µg/mL (≈ 2.14 µM) in assay [40].
